This is a sample that favours compounds with a hit; in the whole collection about 2.5% have one here.
SIAE primary = human SIAE inhibitors, primary screen, biochemical, fluorescence polarization, FP-Rh probe, 1536-well HTS; AID 1053197, 2014; SIAE FP-Rh probe binding; actives 0.69% (n = 370,000); Sialate O-acetylesterase (Homo sapiens), Q9HAT2; inhibition, % at 9.66 µM;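 active means inhibition above a cutoff: mean of compounds within the control limits plus 3 SD of those, cut at about 17% in these data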
PRMT1 inh = PRMT1 methyltransferase inhibitors, primary screen, biochemical, fluorescence polarization; actives 1.3% (n = 370,000); inhibition, % at 2.79 µM; recombinant PRMT1, activity-based probe fluorescence polarization; Protein arginine N-methyltransferase 1 (Homo sapiens), Q99873;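 active means inhibition above about 21% made by adding two undisclosed values, limit read from the data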
Target sequence (Q99873 whole entry, looked up): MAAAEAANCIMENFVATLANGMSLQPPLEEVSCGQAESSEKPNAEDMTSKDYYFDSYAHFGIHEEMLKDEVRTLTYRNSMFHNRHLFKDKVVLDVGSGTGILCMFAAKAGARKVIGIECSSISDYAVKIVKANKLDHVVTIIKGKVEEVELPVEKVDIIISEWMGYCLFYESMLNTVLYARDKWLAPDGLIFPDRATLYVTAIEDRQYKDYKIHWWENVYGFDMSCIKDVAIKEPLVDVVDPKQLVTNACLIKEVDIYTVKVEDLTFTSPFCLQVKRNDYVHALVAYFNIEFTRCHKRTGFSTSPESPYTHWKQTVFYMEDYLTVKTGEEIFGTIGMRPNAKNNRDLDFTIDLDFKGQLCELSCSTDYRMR
HTRA1 inh = HTRA1 serine protease inhibitors, primary screen, biochemical, fluorescence polarization, HTS. actives 0.5% (n = 340,000). AID 504803, 2011. recombinant HTRA1, FP-rhodamine activity-based probe. Q92743. inhibition, % at 5.96 µM; in the data active means inhibition above about 36%
TCR CD3 inh = inhibitors of human TCR-CD3 interaction, primary screen, biochemical, fluorescence, TAMRA-labeled TCR probe. actives 0.37% (n = 360,000). T-cell receptor (TCR). inhibition, % at 9.4 µM; in the data active means inhibition above about 19%;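 further: recombinant mutant TCR 2C K166C tagged with TAMRA read by polarization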
mABHD4 FP = ABHD4 inhibitors, primary screen, biochemical, fluorescence polarization, mouse; purified mABHD4, FP-Rh probe fluorescence polarization; inhibition, % at 8.92 µM; (Lyso)-N-acylphosphatidylethanolamine lipase (Mus musculus), Q8VD66; actives 0.54% (n = 370,000);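 active means inhibition exceeding the mean over every tested compound plus 3 SD, cut at about 30% in these data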
Target sequence (Q8VD66 whole entry, looked up): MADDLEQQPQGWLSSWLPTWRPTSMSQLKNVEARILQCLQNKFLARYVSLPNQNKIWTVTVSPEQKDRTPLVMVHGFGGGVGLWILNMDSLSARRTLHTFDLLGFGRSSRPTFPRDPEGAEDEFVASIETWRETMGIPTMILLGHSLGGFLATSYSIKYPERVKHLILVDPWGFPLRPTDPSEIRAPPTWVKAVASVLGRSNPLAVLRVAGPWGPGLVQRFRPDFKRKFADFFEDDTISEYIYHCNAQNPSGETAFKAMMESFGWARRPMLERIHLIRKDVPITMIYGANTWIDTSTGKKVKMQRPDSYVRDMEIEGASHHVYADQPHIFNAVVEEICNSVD
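Material: mouse ABHD4 enzyme, wild type; Benchmarks: S159A mutant high control, sample median low control; Buffer or medium: HEPES pH 7.0, NaCl, Pluronic buffer; Signal: fluorescence polarization; Read-out: percent inhibition of probe binding, normalized to plate controls; Timing: pre-incubation 45 min, probe exposure 60 min, at 25 °C; Dosing: 8.92 µM, single dose.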
PRMT1 confirm = PRMT1 methyltransferase inhibitors, confirmation, biochemical, fluorescence polarization, triplicate | inhibition, % at 2.79 µM | actives 42% (n = 3,300) | recombinant His-PRMT1, activity-based probe fluorescence polarization | shares compounds with PRMT1 inh;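 active means mean inhibition across replicates above the hit cutoff derived for the earlier primary screen, cut at about 22% in these data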
Each line names hits and unclear results; the compound was inactive in the other large screens (follow-up assays come after a bar, where shown).

COC(=O)C1CN(Cc2cn(CCOC(C)=O)nn2)CCS(=O)(=O)N1Cc1ccccc1 (stereo not given)	none (no result: HTRA1 inh, TCR CD3 inh)
Cc1ccc(NC(=O)CN2C(=O)S/C(=C/c3ccc(-c4cc(C(=O)O)ccc4C)o3)C2=O)cc1C	PRMT1 inh 28 | PRMT1 confirm inactive
COc1ccc(/C=C/C(=O)NC(=S)NNC(=O)c2cnccn2)cc1	none
CCCNC(=O)C1(C)CCCN(C(=O)c2cc(C)nn2C(C)(C)C)C1 (stereo not given)	none (no result: HTRA1 inh)
CCOC(=O)N1CCN(C(=O)COC(=O)CNC(=O)c2ccc(OCC)c(OCC)c2)CC1	none
O=C(c1cc(-c2ccc(Cl)cc2)n[nH]1)N1CCc2ccccc2C1	none
CC(C)CC(=O)Nc1ccc(-c2nc3ccccc3c(=O)[nH]2)cc1	none
Cc1cc(C)nc(SCNC(=O)c2ccccc2)n1	PRMT1 inh 33.8 | PRMT1 confirm inactive
O=C(Nc1cccc([N+](=O)[O-])c1)NC1CCCCN(Cc2cccc(Cl)c2)C1=O (stereo not given)	none (no result: HTRA1 inh, TCR CD3 inh)
O=C(NCCNc1ccc([N+](=O)[O-])cc1)c1cccc(Br)c1	none
Nc1c(C(=O)Nc2ccc(Cl)c(Cl)c2)sc2nc(-c3cccnc3)ccc12	PRMT1 inh 26 (no result: HTRA1 inh) | PRMT1 confirm inactive
COc1ccc(Cl)cc1C(=O)NNC(=O)C1CCCO1 (stereo not given)	none
CCCCCCCCN1C(=O)[C@H](CC(=O)N2CCCCC2)C[C@@]2(C(=O)OC)CCCCC=C12	none (no result: HTRA1 inh)
CN1C(=O)CC(C(=O)O)SC1=Nc1ccc(F)cc1 (stereo not given)	none
Cc1nnc(SCC2=C(C(=O)O)N3C(=O)C(NC(=O)COc4ccccc4)C3SC2)s1 (stereo not given)	PRMT1 inh 38 | PRMT1 confirm 69
CC(=O)OCC1=C(C(=O)O)N2C(=O)C(NC(=O)C(C)Cn3cc(Cl)cn3)C2SC1 (stereo not given)	none
COc1ccc(NC(=O)C(Cl)=C(Cl)Cl)cn1	none
COc1ccccc1-c1noc2c1C(=O)N(Cc1cn(Cc3ccccc3)nn1)CC2	none (no result: HTRA1 inh)
CC(C)Oc1cccc(-c2n[nH]c(=S)n2N=Cc2cccc([N+](=O)[O-])c2)c1	PRMT1 inh 34 (no result: HTRA1 inh, TCR CD3 inh) | PRMT1 confirm 25
CCC(C(=O)NC1C(=O)N2C(C(=O)O)=C(CSc3nnc(C)s3)CSC12)c1ccccc1 (stereo not given)	PRMT1 inh 28 | PRMT1 confirm inactive
CC(NC(=O)c1ccccc1NC(=O)c1ccncc1)c1ccccc1 (stereo not given)	none
FC(F)(F)c1cc(Cl)c2nc(-c3ccco3)c(Cc3ccccc3C(F)(F)F)n2c1	PRMT1 inh 47 (no result: HTRA1 inh) | PRMT1 confirm inactive
Nc1cccnc1Sc1cccc(Cl)c1	PRMT1 inh 31.2 | PRMT1 confirm inactive
Cc1ccc2occ(C3N[C@H](C(=O)O)CS3)c(=O)c2c1 (stereo not given in full)	PRMT1 inh 50 | PRMT1 confirm 45
S=c1[nH]cc(-c2ccccc2)n1-c1ccccc1	PRMT1 inh 34.2 | PRMT1 confirm inactive
CS(=O)(=O)c1ncc(Cl)c(C(=O)Nc2ccc3ccccc3c2)n1	PRMT1 inh 50 | PRMT1 confirm 35
Nc1ccnc(=O)[nH]1	none
CC(=O)CSc1nc2c(c(=O)[nH]c(=O)n2C)n1Cc1cccc(Br)c1	PRMT1 inh 36 | PRMT1 confirm inactive
Cn1nnnc1Sc1ncnc2scc(-c3ccccc3C(F)(F)F)c12	PRMT1 inh 39 | PRMT1 confirm inactive
COc1ccc(Cc2nnc(N)s2)cc1OC	none
Cc1cccc(CN2CCN(C3CN(C4CCCCC4)S(=O)(=O)C3)CC2)c1 (stereo not given)	none (no result: HTRA1 inh)
CC(=O)N(C(C)=O)N1C(=O)c2cccc3c(N4CCOCC4)ccc(c23)C1=O	PRMT1 inh 28 | PRMT1 confirm inactive
CC(C)C1Cc2c(C#N)c(N)sc(=S)c2CO1 (stereo not given)	PRMT1 inh 48 | PRMT1 confirm inactive
CC1(C)C2CCC(CN=C(N)CSS(=O)(=O)O)C1C2 (stereo not given)	PRMT1 inh 88 | PRMT1 confirm 69
Cc1ccc(-n2ccnc(SCC(=O)NCCc3ccccc3)c2=O)cc1F	PRMT1 inh 59 | PRMT1 confirm 42
O=c1c([N+](=O)[O-])c(O)c2ccccc2n1Cc1ccccc1	PRMT1 inh 28.9 | PRMT1 confirm inactive
COc1cc(NS(=O)(=O)c2ccc3c(c2)C(C)(C)C(=O)N3C)cc(OC)c1	none
CCOC(=O)C1(c2ccccc2)SC(C(=O)OCC)(c2ccccc2)S1 (stereo not given)	PRMT1 inh 71 | PRMT1 confirm 59
Cc1cc(C)nc(SCCN2CCCCC2)n1	PRMT1 inh 26 | PRMT1 confirm inactive
O=C(CCCc1nc2ccccc2s1)Nc1nccs1	PRMT1 inh 41 | PRMT1 confirm inactive
CCCCCCOc1ccc(N2C(=O)CC(N3CCC(C(=O)OCC)CC3)C2=O)cc1 (stereo not given)	none
Cc1ccc(-n2c(COc3ccccc3)nnc2SCC(=O)Nc2ccc3c(c2)OCO3)cc1	none (no result: HTRA1 inh, TCR CD3 inh)
COc1ccc(NC(=O)CCNC(=O)N2CC(=O)Nc3ccccc32)c(OC)c1	none
O=C(OCc1cn(Cc2ccccc2F)nn1)N1CCOCC1	none (no result: HTRA1 inh, TCR CD3 inh)
COc1ccc2ccccc2c1C(=O)/C=C\c1ccoc1	PRMT1 inh 33.1 | PRMT1 confirm inactive
CC1(C)Cc2c(C#N)c(NCc3ccco3)nc(-c3ccco3)c2CO1	none
COc1ccc(Cn2cc(CN3[C@H](CC(C)C)COc4cc(Br)ccc4S3(=O)=O)nn2)cc1	none (no result: HTRA1 inh, TCR CD3 inh)
O=S(=O)(c1ccccc1)c1cc(O)ccc1O	none
O=S(=O)(c1ccccc1F)N(Cc1ccco1)Cc1nnc(-c2ccccc2Br)o1	none
COc1ccc(S[C@]2(C(=O)N3CCCC3)CC(=O)N(C(=O)/C=C/c3ccccc3)[C@@H]2c2ccc(OC)cc2)cc1	none (no result: HTRA1 inh, TCR CD3 inh)
O=S1(=O)CC=C(CSC(=S)NC2CCS(=O)(=O)C2)C1 (stereo not given)	PRMT1 inh 26 | PRMT1 confirm 91
O=C(NCCN1CCOCC1)c1ccccc1Cl	none
CC(=O)CSc1cc(-c2ccccc2)nc2ncnn12	PRMT1 inh 28.2 | PRMT1 confirm 37.0
CCCCN(C(=O)Cn1nnc2ccccc21)C(C(=O)NCCOC)c1cccs1 (stereo not given)	none
CCN(C(=O)COc1cccc2cccnc12)C1CCS(=O)(=O)C1 (stereo not given)	PRMT1 inh 32.8 | PRMT1 confirm inactive
O=C(O)/C(=C/c1ccco1)NC(=O)c1ccc(Br)o1	PRMT1 inh 29 | PRMT1 confirm inactive
NC(=O)CN1C(=O)/C(=c2\sc3nc(=O)c(Cc4ccccc4)nn3c2=O)c2ccccc21	PRMT1 inh 45 (no result: HTRA1 inh) | PRMT1 confirm 40
NS(=O)(=O)c1ccc(Sc2nc3ccccc3s2)c([N+](=O)[O-])c1	none
CCOC(=O)C1=C(C)NC(C)=C(C(=O)OCC)C1c1cccc([N+](=O)[O-])c1	none
